Active and inactive are the calls of the source. The calls are words filed in the database; no cut-off is given here. Numbered stars: 1 amine (or outer) side, 2 acyl side, 3 side chain; on linkers, the order of the positions; unused ones are H or OH. Square brackets hold non-standard residues; d marks the D form. Peptide text beside a SMILES is read from it. X4 = Cc1ccc(C[C@H](N)CN(CC(=O)[*:2])[*:1])cc1; X2 = N[C@@H](Cc1ccccc1)CN(CC(=O)[*:2])[*:1]; X3 = N[C@@H](CC1CCCCC1)CN(CC(=O)[*:2])[*:1]; Nphe = O=C(O)CNCc1ccccc1
Tests used:
[1] = molecular target: Nociceptin receptor (Mus musculus, UniProt P35377); assay: Affinity to nociceptin receptors on mouse forebrain membranes by [3H]NC-NH2 displacement.
Summary of the method: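 Forebrain membranes from male Swiss mice (25-30 g), homogenized in 50 mM Tris HCl, 2 mM EDTA, 100 µM PMSF, pH 7.4, then preincubated 30 min at 37 °C. Bound ligand separated by GF/C filtration. Ki obtained by nonlinear least-squares fitting.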

[2] = species: Mus musculus; assay: Potency (Emax) against electrically evoked contraction (twitch response) in mouse vas deferens; format: functional
Summary of the method: (§1)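 Mouse vas deferens held in Mg2+-free Krebs at 33 °C under 0.3 g resting tension. Field stimulation through platinum electrodes with supramaximal 1-ms pulses at 0.1 Hz, twitches recorded isotonically. After about 2 h equilibration, cumulative concentration-response curves built in 0.5 log steps up to 10 µM. pEC50 taken as the concentration giving half-maximal effect. Mean of at least 3 experiments.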

[3] = species: Mus musculus; assay: Compound was tested for agonistic activity against electrically evoked contraction (twitch response) in mouse vas deferens; format: functional, organism-based; summary of the method: as §1
[4] = species: Mus musculus; assay: Potency (Emax) against electrically evoked contraction (twitch response) in mouse vas deferens; NA means Inactive up to 10 uM; format: functional, organism-based; summary of the method: as §1
[5] = species: Mus musculus; assay: Compound was tested for the antagonistic activity on mouse vas deferens using NC(1-13)NH2 as agonist; format: functional
Summary of the method: (§2)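 Electrically stimulated mouse vas deferens (Mg2+-free Krebs, 33 °C, 0.1 Hz, 1-ms pulses). Antagonist at 10 µM added 15 min before a cumulative NC(1-13)NH2 concentration-response curve. pKB calculated with the Gaddum-Schild equation, assuming a slope of 1, from the concentration ratio. Mean of at least 3 experiments, with 95% confidence limits.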

[6] = species: Mus musculus; assay: Compound was tested for agonistic activity against electrically evoked contraction (twitch response) in mouse vas deferens; NA means Inactive up to 10 uM; format: functional, organism-based; summary of the method: as §1
[7] = species: Mus musculus; assay: Compound was tested for the antagonistic activity on mouse vas deferens using NC(1-13)NH2 as agonist; NA means Inactive up to 10 uM; format: functional, organism-based; summary of the method: as §2

Sequence of Nociceptin receptor (P35377 whole entry): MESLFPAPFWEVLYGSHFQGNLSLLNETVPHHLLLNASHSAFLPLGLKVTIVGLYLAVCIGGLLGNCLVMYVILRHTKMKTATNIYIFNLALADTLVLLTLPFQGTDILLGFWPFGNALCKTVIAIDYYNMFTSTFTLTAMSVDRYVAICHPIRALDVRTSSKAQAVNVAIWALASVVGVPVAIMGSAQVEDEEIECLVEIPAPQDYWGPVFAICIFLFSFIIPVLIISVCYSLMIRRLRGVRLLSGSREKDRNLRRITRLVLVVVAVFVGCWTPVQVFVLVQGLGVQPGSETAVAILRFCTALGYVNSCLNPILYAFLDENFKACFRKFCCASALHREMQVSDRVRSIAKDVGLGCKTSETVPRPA

Row | Structure (SMILES) | Ki [1] [µM] | Emax [2] [%] | EC50 [3] [µM] | Emax [4] | pKB [5] | Log EC50 [6] | pKB [7]
1 | CC(C)C[C@H](N)C(=O)NCC(=O)NCC(=O)N[C@@H](Cc1ccccc1)C(=O)N[C@H](C(=O)NCC(=O)N[C@@H](C)C(=O)N[C@@H](CCCN=C(N)N)C(=O)N[C@@H](CCCCN)C(=O)N[C@@H](CO)C(=O)N[C@@H](C)C(=O)N[C@@H](CCCN=C(N)N)C(=O)N[C@@H](CCCCN)C(N)=O)[C@@H](C)O (H-LGGFTGARKSARK-NH2) | 0.00251 | -80 | 0.0251 |  |  |  | 
2 | CC(C)C[C@H](NC(=O)[C@H](CCCCN)NC(=O)[C@H](CCCN=C(N)N)NC(=O)[C@H](C)NC(=O)[C@H](CO)NC(=O)[C@H](CCCCN)NC(=O)[C@H](CCCN=C(N)N)NC(=O)[C@H](C)NC(=O)CNC(=O)[C@@H](NC(=O)[C@H](Cc1ccccc1)NC(=O)CNC(=O)CNC[C@@H](N)Cc1ccccc1)[C@@H](C)O)C(=O)N[C@@H](C)C(=O)N[C@@H](CC(N)=O)C(=O)N[C@@H](CCC(N)=O)C(N)=O (H-[X2]GFTGARKSARKLANQ-NH2) | 0.02 |  |  | inactive | 7 | inactive | 
3 | C[C@H](NC(=O)CNC(=O)[C@@H](NC(=O)[C@H](Cc1ccccc1)NC(=O)CNC(=O)CNC(=O)CNCc1ccc(O)cc1)[C@@H](C)O)C(=O)N[C@@H](CCCN=C(N)N)C(=O)N[C@@H](CCCCN)C(=O)N[C@@H](CO)C(=O)N[C@@H](C)C(=O)N[C@@H](CCCN=C(N)N)C(=O)N[C@@H](CCCCN)C(N)=O | 3.16 |  |  | inactive |  | inactive | inactive
4 | C[C@H](NC(=O)CNC(=O)[C@@H](NC(=O)[C@H](Cc1ccccc1)NC(=O)CNC(=O)CNC(=O)CNCc1ccccc1)[C@@H](C)O)C(=O)N[C@@H](CCCN=C(N)N)C(=O)N[C@@H](CCCCN)C(=O)N[C@@H](CO)C(=O)N[C@@H](C)C(=O)N[C@@H](CCCN=C(N)N)C(=O)N[C@@H](CCCCN)C(N)=O |  |  |  | inactive | 6.4 | inactive | 
5 | C[C@H](NC(=O)CNC(=O)[C@@H](NC(=O)[C@H](Cc1ccccc1)NC(=O)CNC(=O)CNC[C@@H](N)Cc1ccccc1)[C@@H](C)O)C(=O)N[C@@H](CCCN=C(N)N)C(=O)N[C@@H](CCCCN)C(=O)N[C@@H](CO)C(=O)N[C@@H](C)C(=O)N[C@@H](CCCN=C(N)N)C(=O)N[C@@H](CCCCN)C(N)=O (H-[X2]GFTGARKSARK-NH2) | 0.01 |  |  | inactive | 6.8 | inactive | 
6 | C[C@H](NC(=O)CNC(=O)[C@@H](NC(=O)[C@H](Cc1ccccc1)NC(=O)CNC(=O)CNC(=O)[C@@H](N)Cc1ccccc1)[C@@H](C)O)C(=O)N[C@@H](CCCN=C(N)N)C(=O)N[C@@H](CCCCN)C(N)=O (H-FGGFTGARK-NH2) | > 10 |  |  | inactive |  | inactive | inactive
7 | Cc1ccc(C[C@H](N)CNCC(=O)NCC(=O)N[C@@H](Cc2ccccc2)C(=O)N[C@H](C(=O)NCC(=O)N[C@@H](C)C(=O)N[C@@H](CCCN=C(N)N)C(=O)N[C@@H](CCCCN)C(=O)N[C@@H](CO)C(=O)N[C@@H](C)C(=O)N[C@@H](CCCN=C(N)N)C(=O)N[C@@H](CCCCN)C(N)=O)[C@@H](C)O)cc1 (H-[X4]GFTGARKSARK-NH2) | 0.631 |  |  | inactive | 5.7 | inactive | 
8 | C[C@H](NC(=O)CNC(=O)[C@@H](NC(=O)[C@H](Cc1ccccc1)NC(=O)CNC(=O)CNC(=O)CNCC1CCCCC1)[C@@H](C)O)C(=O)N[C@@H](CCCN=C(N)N)C(=O)N[C@@H](CCCCN)C(=O)N[C@@H](CO)C(=O)N[C@@H](C)C(=O)N[C@@H](CCCN=C(N)N)C(=O)N[C@@H](CCCCN)C(N)=O | 2.51 |  |  | inactive |  | inactive | inactive
9 | C[C@H](NC(=O)CNC(=O)[C@@H](NC(=O)[C@H](Cc1ccccc1)NC(=O)CNC(=O)CNC(=O)[C@@H](N)Cc1ccccc1)[C@@H](C)O)C(=O)N[C@@H](CCCNC(=N)N)C(=O)N[C@@H](CCCCN)C(=O)N[C@@H](CO)C(=O)N[C@@H](C)C(=O)N[C@@H](CCCNC(=N)N)C(=O)N[C@@H](CCCCN)C(N)=O |  | -84 | 0.0158 |  |  |  | 
10 | C[C@H](NC(=O)CNC(=O)[C@@H](NC(=O)[C@H](Cc1ccccc1)NC(=O)CNC(=O)CNC[C@@H](N)Cc1ccccc1)[C@@H](C)O)C(=O)N[C@@H](CCCN=C(N)N)C(=O)N[C@@H](CCCCN)C(=O)N[C@@H](CO)C(=O)N[C@@H](C)C(=O)N[C@@H](CCCN=C(N)N)C(N)=O (H-[X2]GFTGARKSAR-NH2) | 0.398 |  |  | inactive | 5.2 | inactive | 
11 | CC(C)CNCC(=O)NCC(=O)NCC(=O)N[C@@H](Cc1ccccc1)C(=O)N[C@H](C(=O)NCC(=O)N[C@@H](C)C(=O)N[C@@H](CCCN=C(N)N)C(=O)N[C@@H](CCCCN)C(=O)N[C@@H](CO)C(=O)N[C@@H](C)C(=O)N[C@@H](CCCN=C(N)N)C(=O)N[C@@H](CCCCN)C(N)=O)[C@@H](C)O | 2.51 |  |  | inactive |  | inactive | inactive
12 | C[C@H](NC(=O)CNC(=O)[C@@H](NC(=O)[C@H](Cc1ccccc1)NC(=O)CNC(=O)CNC(=O)CNCc1ccccc1)[C@@H](C)O)C(=O)N[C@@H](CCCN=C(N)N)C(=O)N[C@@H](CCCCN)C(=O)N[C@@H](CO)C(=O)N[C@@H](C)C(=O)N[C@@H](CCCN=C(N)N)C(N)=O (H-[Nphe]GGFTGARKSAR-NH2) | 3.16 |  |  | inactive |  | inactive | inactive
13 | CC(C)C[C@H](NC(=O)[C@H](CCCCN)NC(=O)[C@H](CCCN=C(N)N)NC(=O)[C@H](C)NC(=O)[C@H](CO)NC(=O)[C@H](CCCCN)NC(=O)[C@H](CCCN=C(N)N)NC(=O)[C@H](C)NC(=O)CNC(=O)[C@@H](NC(=O)[C@H](Cc1ccccc1)NC(=O)CNC(=O)CNC(=O)CNCc1ccccc1)[C@@H](C)O)C(=O)N[C@@H](C)C(=O)N[C@@H](CC(N)=O)C(=O)N[C@@H](CCC(N)=O)C(N)=O | 0.126 |  |  | inactive | 6.3 | inactive | 
14 | C[C@H](NC(=O)CNC(=O)[C@@H](NC(=O)[C@H](Cc1ccccc1)NC(=O)CNC(=O)CNC[C@@H](N)CC1CCCCC1)[C@@H](C)O)C(=O)N[C@@H](CCCN=C(N)N)C(=O)N[C@@H](CCCCN)C(=O)N[C@@H](CO)C(=O)N[C@@H](C)C(=O)N[C@@H](CCCN=C(N)N)C(=O)N[C@@H](CCCCN)C(N)=O (H-[X3]GFTGARKSARK-NH2) | 0.316 |  |  | inactive |  | inactive | inactive
15 | C[C@H](NC(=O)CNC(=O)[C@@H](NC(=O)[C@H](Cc1ccccc1)NC(=O)CNC(=O)CNC[C@@H](N)Cc1ccccc1)[C@@H](C)O)C(=O)N[C@@H](CCCN=C(N)N)C(=O)N[C@@H](CCCCN)C(N)=O (H-[X2]GFTGARK-NH2) | > 10 |  |  | inactive | 5.1 | inactive | 
16 | Cc1ccc(CNCC(=O)NCC(=O)NCC(=O)N[C@@H](Cc2ccccc2)C(=O)N[C@H](C(=O)NCC(=O)N[C@@H](C)C(=O)N[C@@H](CCCN=C(N)N)C(=O)N[C@@H](CCCCN)C(=O)N[C@@H](CO)C(=O)N[C@@H](C)C(=O)N[C@@H](CCCN=C(N)N)C(=O)N[C@@H](CCCCN)C(N)=O)[C@@H](C)O)cc1 | 2.51 |  |  | inactive |  | inactive | inactive
